According to ChEMBL document CHEMBL1154465, “Structure-activity relationships in the acronycine and benzo[b]acronycine series: role of the pyran ring” (Eur J Med Chem, 2008):

Experiments:
L1210 = assay: Cytotoxicity against mouse L1210 cells after 48 hrs by microculture tetrazolium assay; format: functional, cell-based; settings: L1210, 48 h
Procedure, shortened: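 L1210 cells maintained in RPMI 1640 plus 10% fetal calf serum, 2 mM L-glutamine, penicillin, streptomycin and 10 mM HEPES (pH 7.4). Drug exposure at nine serial dilutions in triplicate for four doubling times (48 h). Microculture tetrazolium read-out; results given as IC50.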

[1] = Cytotoxicity against human KB3-1 cells after 96 hrs by microculture tetrazolium assay; format: functional, cell-based; settings: KB 3-1, 96 h
Procedure, shortened: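 KB-3-1 cells grown in DMEM with 10% fetal calf serum, 2 mM L-glutamine, penicillin, streptomycin and 10 mM HEPES (pH 7.4). Exposed to graded drug concentrations (nine serial dilutions, triplicate) for four doubling times (96 h). Viability read by microculture tetrazolium assay; IC50 reported.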

| Compound | IC50 (L1210) [µM] | IC50 [1] [µM] |
| --- | --- | --- |
| COCc1c(OC)cc(OC)c2c(=O)c3ccccc3n(C)c12 | 51.7 | 36.2 |
| COc1ccc2c(=O)c3ccccc3n(C)c2c1COC(C)=O | 24 |  |
| COc1cc(OC)c2c(=O)c3ccccc3n(C)c2c1CO | 23.9 | 34.1 |
| COc1cc(OC)c2c(=O)c3ccccc3n(C)c2c1COC(C)=O | 39.9 | 17.7 |
| COc1ccc2c(=O)c3cc4ccccc4cc3n(C)c2c1CO | 34.6 | 22.5 |
| COc1cc(OC(C)(C)CO)c(CO)c2c1c(=O)c1cc3ccccc3cc1n2C | 1.3 | 26.2 |
| COc1cc(OC(C)(C)COC(C)=O)c(COC(C)=O)c2c1c(=O)c1cc3ccccc3cc1n2C | 3 | 4.9 |
| COc1ccc2c(=O)c3ccccc3n(C)c2c1CO | 13.9 |  |
| COc1ccc2c(=O)c3cc4ccccc4cc3n(C)c2c1COC(C)=O | 18.5 | 7.9 |
| COc1cc2c(c3c1c(=O)c1cc4ccccc4cc1n3C)[C@@H](OC(C)=O)[C@@H](OC(C)=O)C(C)(C)O2 (relative stereo) |  | 0.095 |
